# Experimental data published in paper PMC6304448 (Heliyon, 2018).
# Assays:
# Format in all cases: cell-based
# [1] = tested on: Leishmania donovani promastigotes; assay: Antileishmanial assay; details: 72 h; for IC50: read-out: antileishmanial activity IC50; for IC90: read-out: antileishmanial activity IC90
# In short: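 Leishmania donovani promastigote or axenic amastigote cultures at 2 × 10⁶ cells/ml were exposed to test compound and incubated at 26 °C for 72 hours. Growth was read by AlamarBlue. Pentamidine and amphotericin B served as positive controls. IC₅₀ and IC₉₀ were computed from dose-response curves.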
# [2] = tested on: chloroquine sensitive (D6, Sierra Leone) strain of Plasmodium falciparum; assay: Antimalarial assay; details: D6, 72 h, read-out: antimalarial activity IC50
# In short: (§1)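 Test compound was dissolved in DMSO (2 mg/ml stock) and serially diluted. It was then added to P. falciparum culture (2% parasitemia, 2% hematocrit) in RPMI 1640 with 10% human serum and 60 μg/mL amikacin. Plates were held under 90% N₂/5% O₂/5% CO₂ at 37 °C for 72 hours. Parasite LDH was assayed with Malstat reagent for 30 min, then NBT/PES for 1 h in the dark. The reaction was stopped with 5% acetic acid and read at 650 nm. Chloroquine and artemisinin were positive controls and DMSO (0.25%) the negative control. IC₅₀ came from percent growth versus concentration curves.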
# [3] = tested on: chloroquine resistant (W2, Indo China) strain of Plasmodium falciparum; assay: Antimalarial assay; details: W2, 72 h, read-out: antimalarial activity IC50
# In short: as §1
# [4] = In-vitro cytotoxicity assay; details: African green monkey, VERO cells (mammalian kidney fibroblasts, ATCC)
# In short: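 VERO cells were seeded at 25,000 cells/well and incubated for 24 h. Test compound was added at a range of concentrations and incubated a further 48 h. Viable cells were quantified by a modified Neutral Red uptake method. Doxorubicin was the positive control and DMSO the negative control. IC₅₀ was derived from dose-response curves.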
SMILES,IC50 [1],IC90 [1],IC50 [2],IC50 [3],IC50 at 48 h [4]
"O=C1CC(O)C2(O)c3c(ccc(O)c31)-c1ccc(O)c3c1C2C1OC1C3O (stereo not shown) [Compound 1, 3,6,6a,9,10-pentahydroxy-7,8-epoxy-4-oxo-4,5,6,6a,6b,7,8,9-octahydroperylene]",2.55 µg/mL,8.28 µg/mL,,,
"O=C1CC(O)C2c3c(ccc(O)c31)-c1ccc(O)c3c1C2(O)C(O)CC3=O (stereo not shown) [Compound 2, 3,6,6a,7,10-pentahydroxy-4,9-dioxo-4,5,6,6a,6b,7,8,9-octahydroperylene]",4.4 µg/mL,9.54 µg/mL,4.24 µg/mL,3.65 µg/mL,3.59 µg/mL
